Test results: paper PMC9728588 (Chemical Science, 2022)
Ends that are not written are not given here.

Key:
red blood cells = test: Hemolysis assay; type: cell-based, mouse; conditions: 2% (v/v) RBC in PBS, 37 °C, 1 h; absorbance 540 nm; water / PBS controls
Procedure, shortened: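 Red cells were exposed to the test peptide across a concentration range, and separately to peptide–quantum dot co-assemblies (peptide fixed at 1 mg mL−1, QD level varied). Supernatants were scanned by UV-vis spectroscopy to derive hemolysis rates. Means ± s.d., n = 3; one-way ANOVA with Tukey post hoc test.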

CD47 = CD47 (Homo sapiens, UniProt Q08722); test: SPRi analysis of the binding between RT and CD47
Sequence of CD47 (Q08722 19-323, species assumed): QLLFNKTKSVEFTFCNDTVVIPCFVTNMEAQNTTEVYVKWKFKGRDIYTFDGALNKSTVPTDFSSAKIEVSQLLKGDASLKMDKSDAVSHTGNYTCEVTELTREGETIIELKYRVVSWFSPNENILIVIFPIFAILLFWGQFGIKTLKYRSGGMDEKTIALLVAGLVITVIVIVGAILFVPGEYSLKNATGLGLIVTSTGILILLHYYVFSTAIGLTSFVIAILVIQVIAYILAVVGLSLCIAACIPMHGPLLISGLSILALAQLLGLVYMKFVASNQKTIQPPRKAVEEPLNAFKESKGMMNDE

HFEYWEERHKKLVFF [RT] was tested, and the hemolytic effect (red blood cells) was “almost no hemolytic effect” and the Kd (CD47) was 318 nM.
